Screening results deposited in PubChem by Johns Hopkins Ion Channel Center.
A selection: hits, their analogues and other compounds. The true share with any hit is near 3.5%.
RGS4 inh: RGS4 inhibitors, primary screen, cell-based, HEK293 M3R inducible RGS4, calcium flux | Regulator of G-protein signaling 4 (Homo sapiens), P49798 | Fluo-4 calcium flux; active compounds read high; triggered by carbachol at its EC20 | B-score at 10 µM | 310,000 tested, 0.45% active;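 active = B-score, a plate-corrected calcium signal, over three deviations above library mean, with baseline fluorescence within five deviations of library mean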;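 note: RGS4 expression induced by doxycycline in cells with stable M3 receptor; B-score is computed from the integrated fluorescence ratio over baseline after carbachol; higher B-score means a larger calcium signal and so more RGS4 inhibition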
Target sequence (P49798 whole entry, looked up): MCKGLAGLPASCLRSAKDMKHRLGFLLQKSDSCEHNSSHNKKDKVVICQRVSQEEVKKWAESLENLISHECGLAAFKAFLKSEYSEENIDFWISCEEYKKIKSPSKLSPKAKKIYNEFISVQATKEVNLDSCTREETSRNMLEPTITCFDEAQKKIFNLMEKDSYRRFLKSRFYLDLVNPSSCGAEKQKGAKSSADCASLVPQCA
MrgX1 agonist: agonists of human MrgX1 receptor, primary screen, HEK293 cells, Fluo-4 calcium flux | AID 588627, 2011 | Fluo-4 calcium fluorescence, agonist mode; active compounds read high | 310,000 tested, 0.44% active | B-score at 10 µM;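 active = calcium response B-score plate-corrected fluorescence ratio at least 3 library SD, with starting fluorescence B-score inside 5 SD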
Target sequence (Q96LB2 whole entry, looked up): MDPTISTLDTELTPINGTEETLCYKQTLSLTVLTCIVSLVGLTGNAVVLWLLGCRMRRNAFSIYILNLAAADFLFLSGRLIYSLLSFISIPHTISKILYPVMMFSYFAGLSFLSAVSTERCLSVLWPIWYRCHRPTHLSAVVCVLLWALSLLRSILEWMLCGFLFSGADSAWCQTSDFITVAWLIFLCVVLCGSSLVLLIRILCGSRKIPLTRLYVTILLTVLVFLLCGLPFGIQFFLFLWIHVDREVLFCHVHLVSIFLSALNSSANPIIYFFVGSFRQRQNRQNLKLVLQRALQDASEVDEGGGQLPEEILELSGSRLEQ
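Material: MrgX1-expressing HEK293 cells; input: 15,000 cells per well; doses: test compound given as first of three sequential additions; schedule: overnight plating before 1 h dye loading; technique: Fluo-4 NW calcium-flux fluorescence, kinetic read; evaluation: baseline-normalised fluorescence change ratio, B-scored; control set: plate-wise positive and negative controls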
MrgX1 PAM: positive allosteric modulators of MrgX1, primary screen, HEK293 cells, Fluo-4 calcium flux. Mas-related G-protein coupled receptor member X1 (Homo sapiens), Q96LB2. FDSS; active compounds read high. B-score at 10 µM. 310,000 tested, 0.63% active;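 active = plate-corrected calcium response at least 3 library SD above typical, normal starting fluorescence, not activating the receptor alone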;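 note: compound read alongside a low EC10 to EC30 dose of BAM8-22 agonist; peak minus trough fluorescence over baseline measured at the second addition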
MrgX1 antag: antagonists of human MrgX1 receptor, primary screen, HEK293 cells, Fluo-4 calcium flux. BAM8-22 antagonism; active compounds read low. B-score at 10 µM. 310,000 tested, 1.3% active. Mas-related G-protein coupled receptor member X1 (Homo sapiens), Q96LB2. AID 588676, 2011;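 active = calcium-response B-score plate-corrected more than 3 library SD below zero, starting fluorescence within 5 deviations, no agonist response on first addition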;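 note: peak minus trough fluorescence over baseline after final BAM8-22 challenge near maximal dose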
RGS4 pot: RGS4 potentiators or activators, primary screen, cell-based, HEK293 M3R inducible RGS4, calcium flux | carbachol calcium flux Fluo4; active compounds read low | B-score at 10 µM | 310,000 tested, 0.92% active;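 active = B-score of the integrated calcium signal more than 4 SD below the library mean, with starting fluorescence not abnormally high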;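 note: negative B-score means reduced calcium response which marks RGS4 activation or potentiation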
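Also added: carbachol at ECmax as muscarinic agonist stimulus; Assay system: HEK293 cells with stable M3R and inducible RGS4; Timing: overnight RGS4 induction, 30 min dye load 37 °C, 20 min compound RT; Measured by: Fluo4-AM (2 µM) calcium-flux fluorescence, kinetic read.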
Large screens that a line does not name were inactive.

Cc1ccc(/C=C2/C(=O)ON=C2c2ccccc2)o1	MrgX1 agonist 43
Nn1c(-c2cccs2)nc2sc3c(c2c1=O)CCCC3	none
O=C(NC1CC1)C1=C[C@@H](C2CCCCC2)C[C@@H](OCCCCO)O1	none
O=C(NCc1ccncc1)Nc1cccc([N+](=O)[O-])c1	none
COc1cc(/C=C2/C(=O)NN(c3ccc(Cl)cc3)C2=O)cc(OC)c1O	MrgX1 agonist 44
Cc1ccc(NC(=O)C(=O)Nc2ccc(C)cn2)nc1	none
CCOc1ccc(N(CC(=O)NCCSCc2ccco2)S(=O)(=O)c2ccc(C)cc2)cc1	none
CC(C(=O)NN)c1ccc([N+](=O)[O-])cc1 (configuration not stated)	MrgX1 PAM 9.24
N#CC1=C(N)OC2=C(CC/C2=C\c2ccccc2Cl)C1c1ccccc1Cl (configuration not stated)	MrgX1 antag -11.7
N#CC1=C(N)OC2=C(CC/C2=C\c2ccccc2)C1c1ccccc1 (configuration not stated)	MrgX1 agonist 140
CC(C)CS(=O)(=O)C1=NN2C(=N)/C(=C\c3ccc(OC(=O)c4ccco4)cc3)C(=O)N=C2S1	MrgX1 agonist 29.1
Cc1cccc(C)c1-n1c(C)cc(/C=N\Nc2ccc([N+](=O)[O-])cn2)c1C	MrgX1 antag -5
O=C(c1ccncc1)c1ccc(N2CCN(C3CC(=O)N(Cc4ccccc4)C3=O)CC2)cc1 (configuration not stated)	none
Oc1ccc(CCNc2ncnc3ccc(Cl)cc23)cc1	MrgX1 antag -5.6
Cc1ccc(C2C(C#N)=C(N)Oc3c2sc2ccccc32)o1 (configuration not stated)	MrgX1 PAM 9.16
CS(=O)(=O)N(CC(=O)NCCSCc1ccco1)c1ccc(Cl)cc1	none
Cc1ccc2nc(/C(C#N)=C/c3ccc(O)c(O)c3)[nH]c2c1	MrgX1 agonist 35
N=C1/C(=C\c2ccc(OC(=O)c3ccco3)cc2)C(=O)N=C2SC(N3CCCCC3)=NN12	none
CC(C)(C)c1cc(C2=CSC3=NCCN23)cc(C(C)(C)C)c1O	RGS4 pot -8.1
CCC(C(=O)NCCc1ccc(C)cc1)n1nc(C)c2c(C)n(-c3ccccc3)nc2c1=O (configuration not stated)	none
COc1ccc(-c2oc3ccccc3c2C(=O)OCc2ccccc2)cc1	MrgX1 PAM 8.1
O=C(Cc1cccs1)NNC(=S)NCc1ccco1	RGS4 pot -8.2
Cc1c(OC(C)C(=O)NCCCN2CCOCC2)ccc2c3c(c(=O)oc12)CCC3 (configuration not stated)	none
COc1cc(/C=C2/C(=N)N3C(=NC2=O)SN=C3S(C)(=O)=O)ccc1OC(=O)c1ccco1	MrgX1 PAM 18
CCOC(=O)[C@@H]1[C@H]2COc3ccc(Br)cc3[C@@H]2N2C(=O)N(c3ccccc3)C(=O)[C@@]12C	none
COc1cccc(C2=CC(c3ccc(OC)c(OC)c3OC)n3nnnc3N2)c1 (configuration not stated)	none
CC(C)(CNC(=O)c1ccc(NS(=O)(=O)c2ccc(F)cc2)cc1)N1CCOCC1	none
CCN(CC)CCNC(=O)c1c(C)n(-c2ccccc2)c2cc(Br)c(OC)cc12	MrgX1 antag -7.3
CCN1CCN(CCNC(=O)c2ccc(/C=C3/Sc4ccccc4N(Cc4ccccc4C)C3=O)cc2)CC1	RGS4 pot -8.42 (no result: MrgX1 agonist, MrgX1 PAM, MrgX1 antag)
O=C(NC1CCCC1)c1cc(COc2ccc3ncccc3c2)on1	none
CCOC(=O)C1C(=O)CC(O)(c2ccccc2)CC1c1ccccc1 (configuration not stated)	none
CC1CCN(S(=O)(=O)c2ccc(C(=O)N(C)C3CCS(=O)(=O)C3)cc2)CC1 (configuration not stated)	none
CN(C)c1ccc(/C=C(/C#N)C(=O)NCc2ccccc2)o1	MrgX1 antag -4.9
Cc1ccc(-n2cc(-c3ccccc3)c3c(N4CCOCC4)ncnc32)cc1	RGS4 pot -7.3 (no result: MrgX1 agonist, MrgX1 PAM, MrgX1 antag)
O=C(CSc1nc2ccccc2[nH]1)Nc1ccc(F)cc1	none
C=CCOc1ccc(/C=C2\SC(=Nc3cccnc3)NC2=O)cc1	MrgX1 antag -4.88
CC(=O)c1cccc(NC(=O)N2CCCC2C(=O)NCc2ccc3c(c2)OCO3)c1 (configuration not stated)	none
C=CCNC(=O)C(C#N)c1nc2ccccc2nc1N1CCCCCC1 (configuration not stated)	MrgX1 PAM 7.65
CCn1c(O)c(/C=N/N=C/c2ccccc2)c2ccc(C3=NNC(=O)CC3)cc21	MrgX1 antag -4.8
COc1ccccc1C(=O)NNC(=S)NC(=O)c1ccco1	MrgX1 agonist 50
O=[N+]([O-])c1cncc([N+](=O)[O-])c1Nc1cccc(O)c1	MrgX1 agonist 38
CC1(C)CC(=O)C2=C(C1)N(CCN1CCOCC1)C1=C(C(=O)CC(C)(C)C1)C2c1ccc(Cl)cc1	none
CCCCCc1ccc(OCCCC[n+]2ccccc2)c(CCCCC)c1	RGS4 pot -7.8
Cc1cc(C2=NNC(=NC3CC3)SC2)c(C)n1Cc1ccco1	none (no result: RGS4 inh, RGS4 pot)
CCOC(=O)c1c(C(=O)OCC)c(C)n(Cc2cc(OC)c(OC)c(OC)c2)c1C	none
Cc1ccc(C)c(CSc2ncccc2C(=O)O)c1	none
CCNC(=S)N/N=C(\C)c1ccc(Cl)s1	RGS4 pot -7.1
O=C(O)/C=C/c1ccc2noc(-c3ccccc3)c2c1	none
CCOc1ccc(C(=O)NCC(=O)NNC(=O)C2COc3ccccc3O2)cc1OCC (configuration not stated)	MrgX1 antag -5.38
Cc1ccc(S(=O)(=O)N2[C@@H](c3ccccc3)C(C(=O)O)=CC[C@H]2c2ccc3c(c2)OCO3)cc1	MrgX1 PAM 10 (no result: RGS4 inh, RGS4 pot)
Cc1ccc(C)c(N2C(=N)S/C(=C\c3ccc(-c4ccccc4C(=O)O)o3)C2=O)c1	MrgX1 PAM 11.5
Cc1ccc(C(=O)O/N=C2/CC3CCC2(C)[C@@]3(C)CBr)cc1 (some centres not stated)	none
CCC(=O)C1=C(N2CCCC2)CC(C)(C)CC1=O	none
COc1cccc(OCc2nc(-c3ccc(Br)o3)no2)c1	none
COc1ccc(-n2nc(C(=O)N3CCCCC3)c(C)c(C#N)c2=O)cc1	MrgX1 antag -5.8
CCS(=O)(=O)C1=NSC2=NC(=O)/C(=C\c3ccc(OC(=O)c4ccco4)c(OC)c3)C(=N)N21	MrgX1 PAM 28
Nn1c(SCc2ccccc2)nnc1-c1ccco1	MrgX1 antag -5.7
CCOC(=O)c1c(NC(=O)COC(=O)CC(NC(C)=O)c2ccccc2)sc(C(=O)NC)c1C (configuration not stated)	MrgX1 antag -4.8
CCc1ccc(OCC(=O)NNC(=S)NC(=O)C2CC2)c(Br)c1	none
CCn1nc(CC(=O)Nc2ccc(-n3cnnn3)c(OC)c2)c2ccccc2c1=O	MrgX1 antag -5.2
